The source of these data is PMC8217219 (Bone, 2021).

The test system of data set [1] is MC3T3 cells. Put plainly: Hoechst staining. Conditions: subconfluent MC3T3 cells, 100μM, 3 days. It is filed as cell-based. An outline of the steps:
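Subconfluent, proliferating MC3T3-E1 (sc4) cells were exposed to test compound at 1, 10 or 100 μM for 3 days. Cells were washed with PBS, covered with 0.1X Tris-EDTA, frozen at −80°C for at least 2 h and thawed at room temperature. They were then stained 15 min in the dark with Hoechst 33258 (0.5 μg/ml in 0.3 M NaCl, 5 mM Tris, pH 8.0). Fluorescence was read at 340/460 and fit to a DNA standard curve. Values were normalized to DMSO control (1:100 dilution); n = 3.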

Data set [2] concerns MC3T3 cells. Kind of data set: Live/Dead cytotoxicity assay. The format is cell-based. Conditions: subconfluent MC3T3 cells, 100μM, 3 days. In outline:
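Viability was scored in subconfluent MC3T3-E1 (sc4) cultures after 3 days with test compound at 1, 10 or 100 μM. Medium was removed and cells were incubated 20 min with calcein-AM and ethidium homodimer-1 in PBS. Live-cell fluorescence was read at 465/540 nm. Values were normalized to DMSO-treated control (1:100 dilution).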

The subject of data set [3] is MC3T3 cells. Put plainly: Alizarin red staining. The format is cell-based, mouse. Conditions: for osteogenic boosting (calcium deposition, alizarin red) / mineralization (alizarin red staining, percent coverage area): 5μM, day 18; for osteogenic boosting (calcium deposition, alizarin red): Ezh2 overexpressing MC3T3 cells; for mineralization (alizarin red staining, percent coverage area): control MC3T3 cells (empty vector).

The test system of data set [4] is MC3T3 cells. Kind of data set: Alkaline phosphatase. It is filed as cell-based, mouse. The settings on record: day six; for alkaline phosphatase (Alpl) enzymatic activity: MC3T3 cells, optimal doses (40μM CPI-169, 5μM all others), vs vehicle.
For data set [5], the system named is MC3T3 cells. Put plainly: RT-qPCR of osteogenic genes. It is filed as cell-based, mouse. Conditions: for osteogenic markers (mRNA) / expression of bone-related genes: 5μM; for expression of bone-related genes: combined with Ezh2 siRNA knockdown, days five and ten. (In qPCR the cycle at which signal appears reflects the starting amount.)
For data set [6], the system named is MC3T3 cells. Put plainly: MTS metabolic activity assay. The settings on record: subconfluent MC3T3 cells, 10μM, 3 days. It is filed as cell-based. In outline:
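Subconfluent MC3T3-E1 (sc4) cells were given test compound at 1, 10 or 100 μM for 3 days. The MTS reagent was used per kit protocol and absorbance was read at 490 nm. Metabolic activity was expressed relative to DMSO-treated control (1:100 dilution).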

A further data set deals with H3K27me3. Kind of data set: Western blot of cellular H3K27me3 levels. Conditions: MC3T3 cells, single dose 1μM, 24 hour treatment, relative to Gapdh. It is filed as cell-based, mouse. In general terms: Immunoblotting shows a protein as a band on a membrane.
For data set [7] the following is noted: cited from earlier work.
[8] abbreviates: 5μM day two to five, combined with Ezh2 siRNA knockdown, day 24.
[9] abbreviates: MC3T3 cell differentiation, day ten.
Where [10] appears, read: MC3T3 cells overexpressing Ezh2, day ten.

Take `CCS(=O)(=O)N1CCC([C@@H](C)n2c(C)c(C(=O)NCc3c(OC)cc(C)[nH]c3=O)c3ccccc32)CC1` [CPI-169]: the “cell numbers (Hoechst staining)” value with MC3T3 cells [1] is “not observed”. In addition, the “fraction of living cells (live/dead staining)” value (“fraction … (live/dead staining)” for short) in the data set on MC3T3 cells [2] is reported as “not observed”. In the data set on MC3T3 cells [3] (MC3T3 cells, 2X dose, from alizarin red quantitation (Fig. 4, red arrows)), this compound returned an optimal dose of 40 µM. The “alkaline phosphatase (Alpl) enzymatic activity” value with MC3T3 cells [4] is reported as “~three fold stimulation”.

With `C[S+](C)[O-]` [DMSO, dimethyl sulfoxide], in the data set on MC3T3 cells [4] (low (0.05%) and high (0.4%) doses vs osteogenic medium (OM)), the Alpl enzymatic activity entry is “enhance Alpl enzymatic activity”. In addition, the “mRNA levels of osteoblast differentiation markers (Alpl, Sp7, Ibsp, Phospho1)” value in the data set on MC3T3 cells [5] (0.05% DMSO or 0.4% DMSO vs no DMSO, osteogenic medium, six days) is reported as “significantly elevated”. Besides, the “expression of late marker Bglap” value in the data set with MC3T3 cells [5] (DMSO 0.05% or 0.4% in osteogenic media, day ten) is given as “did not show compelling changes”.

Turning to `CCN(c1cc(-c2ccc(CN3CCOCC3)cc2)cc(C(=O)NCc2c(C)cc(C)[nH]c2=O)c1C)C1CCOCC1` [EPZ-6438], the “metabolic activity (MTS)” value in the data set with MC3T3 cells [6] is “less harmful to metabolic cell activity”. The “cell numbers (Hoechst staining)” value in the data set on MC3T3 cells [1] was “significant reductions”. In the data set with MC3T3 cells [2], the “fraction … (live/dead staining)” value is “significant reductions”. Besides, in the data set on H3K27me3, the “reduction in H3K27me3” value is > 5 fold. In addition, the “alizarin red staining compared with GSK126 co-treatment” value in the data set with MC3T3 cells [3] (5μM combined with Ezh2 siRNA, day 24) is on record as “more robust staining”. For the same compound, the “ECM mineralization (alizarin red)” value in the data set on MC3T3 cells [3] (setting [8]) is on record as “enhances ECM mineralization”. In the data set on MC3T3 cells [3], the “osteogenic boosting (calcium deposition, alizarin red)” value is reported as “not observed”. The “mineralization (alizarin red staining, percent coverage area)” value in the data set on MC3T3 cells [3] was “accelerated mineralization and more intense alizarin red staining”. Also, the “osteogenic markers (mRNA)” value was “highly effective at increasing osteogenic markers” in the data set on MC3T3 cells [5] (setting [9]) and “not when cells overexpress Ezh2” with MC3T3 cells [5] (setting [10]). In addition, in the data set with MC3T3 cells [5], the “expression of bone-related genes” value was “co-stimulates expression of bone-related genes”.

As for `Cc1cc(C)c(CNC(=O)c2cc(-c3ccc(N4CCN(C)CC4)nc3)cc3c2c(C)cn3C(C)C)c(=O)[nH]1` [GSK503], the “cell numbers (Hoechst staining)” value in the data set with MC3T3 cells [1] was “significant reductions”. Moreover, in the data set on MC3T3 cells [2], the “fraction … (live/dead staining)” value is listed as “significant reductions”. Besides, the “reduction in H3K27me3” value in the data set with H3K27me3 is listed as > 5 fold.

As for `CCC(CC)n1ccc2c(C(=O)NCc3c(C)cc(C)[nH]c3=O)cc(C#N)cc21` [EI1], the “metabolic activity (MTS)” value in the data set with MC3T3 cells [6] was “less harmful to metabolic cell activity”. Besides, in the data set on MC3T3 cells [1], the “cell numbers (Hoechst staining)” value is given as “not observed”. The “fraction … (live/dead staining)” value with MC3T3 cells [2] is given as “not observed”. In addition, the “reduction in H3K27me3” value with H3K27me3 is given as 2–3 fold.

For `CC[C@H](C)n1cc(C)c2c(C(=O)NCc3c(C)cc(C)[nH]c3=O)cc(-c3ccc(N4CCNCC4)nc3)cc21` [GSK126], the “cell numbers (Hoechst staining)” value with MC3T3 cells [1] is reported as “significant reductions”. Moreover, the “fraction … (live/dead staining)” value in the data set with MC3T3 cells [2] is given as “significant reductions”. Moreover, the “reduction in H3K27me3” value in the data set on H3K27me3 was 2–3 fold. The “ECM mineralization (alizarin red)” value in the data set on MC3T3 cells [3] (setting [8]) is on record as “enhances ECM mineralization”. Further, in the data set with MC3T3 cells [3], the “osteogenic boosting (calcium deposition, alizarin red)” value is recorded as “not observed”; the “mineralization (alizarin red staining, percent coverage area)” value is “accelerated mineralization and more intense alizarin red staining”. Besides, in the data set on MC3T3 cells [5] (setting [9]), the “osteogenic markers (mRNA)” value is “highly effective at increasing osteogenic markers”. In addition, the “osteogenic markers (mRNA)” value in the data set on MC3T3 cells [5] (setting [10]) is given as “not when cells overexpress Ezh2”. Further, the “expression of bone-related genes” value in the data set with MC3T3 cells [5] is on record as “co-stimulates expression of bone-related genes”. In data set [7] (adult mice (8–12 weeks) ref 29), the “adverse effects in other tissues and organs (e.g., spleen, liver)” value is recorded as “no adverse effects”; the bone anabolic effect result is “modestly bone anabolic”. In addition, in data set [7] (normal and ovariectomized mice ref 29), the bone accrual entry is given as “effective for stimulation of bone accrual”.

In the case of `CCCc1cc(C)[nH]c(=O)c1CNC(=O)c1cc(-c2ccc(N3CCN(C(C)C)CC3)nc2)cc2c1cnn2C(C)C` [UNC1999], in the data set on MC3T3 cells [1], the “cell numbers (Hoechst staining)” value was “significant reductions”. In addition, the “fraction … (live/dead staining)” value in the data set on MC3T3 cells [2] is listed as “significant reductions”. In the data set with H3K27me3, the “reduction in H3K27me3” value is recorded as > 5 fold. In the data set on MC3T3 cells [3] (MC3T3 cells, optimal doses for first six days, day 24 and day 28), the “ECM mineralization (alizarin red)” value was “except UNC1999”. In addition, the “alkaline phosphatase (Alpl) enzymatic activity” value in the data set on MC3T3 cells [4] was “except for UNC1999”.

Turning to `Cc1cc(C)c(CN2CCc3c(Cl)cc(-c4c(C)noc4C)c(Cl)c3C2=O)c(=O)[nH]1` [PF-06726304], the “cell numbers (Hoechst staining)” value in the data set on MC3T3 cells [1] is on record as “significant reductions”. Further, in the data set on MC3T3 cells [2], the “fraction … (live/dead staining)” value is given as “significant reductions”.
